The text below walks through data of ChEMBL document CHEMBL1154353, “Stereoselective behavior of the functional diltiazem analogue 1-[(4-chlorophenyl)sulfonyl]-2-(2-thienyl)pyrrolidine, a new L-type calcium channel blocker” (J Med Chem, 2009).

Molecules are shown by their SMILES.

In data set [1] the test system is Aorta. Put plainly: Vasorelaxant activity in 80 mM K+-depolarized guinea pig thoracic aortic strip assessed as inhibition of calcium-induced contraction. Type of data set: functional, tissue-based. Particulars: Cavia porcellus. The essentials: (§1)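 Helicoidal guinea pig aortic strips in PSS at 35 °C, contracted with 80 mM KCl (equimolar substitution for Na+), plateau reached in about 45 min. Cumulative concentrations 0.1-500 μM in DMSO vehicle. Reported as % inhibition of contraction. IC50 by Probit analysis from log concentration-response curves (n = 6-8), not calculated when maximum effect was <50%.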

Data set [2] deals with Aorta. Put plainly: Vasorelaxant activity in 80 mM K+-depolarized guinea pig thoracic aortic strip assessed as inhibition of calcium-induced contraction at 100 uM. Type of data set: functional, Cavia porcellus. The essentials: as §1
In data set [3] the test system is Ileum. Briefly: Muscle relaxant activity in 80 mM K+-depolarized guinea pig ileum longitudinal smooth muscle assessed as inhibition of calcium-induced contraction. Type of data set: functional, tissue-based. As to conditions: Cavia porcellus. The essentials:
(§2)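 Guinea pig ileum longitudinal smooth muscle, 2 cm segments under 300-400 mg resting tension. Isometric recording in PSS, washed every 20 min for 1 h, then depolarized with 80 mM K+. Compounds added cumulatively in DMSO. Reported as % inhibition of calcium-induced contraction. IC50 from log concentration-response curves by Probit analysis.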

A short description of data set [4]: Negative inotropic activity in guinea pig left atrium assessed as decrease in atrial tension at 10 uM relative to control. Type of data set: functional, Cavia porcellus, Cardiac atrium. Further details: scale not given: the % may be the effect or the level left. The method in brief: (§3)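 Isolated guinea pig left atria paced at 1 Hz (0.6-0.8 ms pulses, about 50% threshold voltage) in PSS at 35 °C, pH 7.4, gassed 95% O2-5% CO2. Isometric tension recorded after 45-60 min stabilization. Cumulative concentrations 0.1-100 μM, DMSO ≤0.3%. Reported as % decrease in developed tension vs control (n = 4-6). EC50 by Probit analysis (n = 6-8), not calculated when maximum effect was <50%.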

The subject of data set [5] is Ileum. Put plainly: Muscle relaxant activity in 80 mM K+-depolarized guinea pig ileum longitudinal smooth muscle assessed as inhibition of calcium-induced contraction at 5 uM. Format: functional, Cavia porcellus. The method in brief: as §2
Data set [6] in a line: Negative chronotropic activity in guinea pig right atrium assessed as decrease in atrial rate at 50 uM relative to control. Format: functional, Cavia porcellus, Cardiac atrium. Further details: scale not given: the % may be the effect or the level left. The essentials:
(§4)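 Spontaneously beating guinea pig right atria in PSS at 35 °C, pH 7.4, 95% O2-5% CO2, pretreatment rate 170-195 beats/min. Cumulative concentrations 0.1-100 μM, each added at steady state, DMSO ≤0.3%. Reported as % decrease in atrial rate vs control, n = 6-8.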

Data set [7] is described as follows: Negative inotropic activity in guinea pig left atrium assessed as decrease in atrial tension. As to conditions: Cavia porcellus, Cardiac atrium. Format: functional, tissue-based. The method in brief:
as §3

The target in data set [8] is T1, Voltage-gated L-type calcium channel (Rattus norvegicus, UniProt P22002+Q02485+P27732). Briefly: Blockade of L-type calcium channel in Wistar rat tail artery smooth muscle cells assessed as inhibition of peak L-type barium current by whole cell patch clamp method. A general note: In patch-clamp work, channel activity is measured electrically.
Data set [9] in a line: Negative chronotropic activity in guinea pig right atrium assessed as decrease in atrial rate at 100 uM relative to control. Type of data set: functional, Cavia porcellus, Cardiac atrium. Further details: scale not given: the % may be the effect or the level left. The essentials: as §4
Data set [10] has as its system Ileum. Put plainly: Muscle relaxant activity in 80 mM K+-depolarized guinea pig ileum longitudinal smooth muscle assessed as inhibition of calcium-induced contraction at 10 uM. Type of data set: functional, Cavia porcellus. The method in brief: as §2
The nature of data set [11]: Negative inotropic activity in guinea pig left atrium assessed as decrease in atrial tension at 100 uM relative to control. Format: functional, Cavia porcellus, Cardiac atrium. Details: scale not given: the % may be the effect or the level left. The essentials: as §3
Data set [12] in a line: Ratio of diltiazem EC50 to compound EC50 for negative inotropic activity in guinea pig left atrium. Format: functional, Cavia porcellus, Cardiac atrium.
The test system of data set [13] is Aorta. Briefly: Ratio of compound IC50 to diltiazem IC50 for vasorelaxant activity in 80 mM K+-depolarized guinea pig thoracic aortic strip. Format: functional, Cavia porcellus.
The target in data set [14] is T1, Voltage-gated L-type calcium channel. Put plainly: Displacement of [3H]diltiazem from […] binding site of L-type calcium channel in Wistar rat cardiomyocytes by liquid scintillation counting. Type of data set: cell-based. The method in brief:
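Thawed rat cardiomyocytes (200 μg), isolated by collagenase/dispase perfusion and pooled from at least two animals. Incubated with 5 nM [3H]diltiazem and unlabeled ligand (0.1 nM to 100 μM) in 50 mM Tris pH 7.4, 25 °C, 90 min. Reaction stopped by filtration through PEI-soaked GF/B filters, then scintillation counting. Nonspecific binding defined with 100 μM diltiazem. Run in triplicate; sigmoidal fit of % specific binding.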

As for `O=S(=O)(c1ccc(Cl)cc1)N1CCC[C@H]1c1cccs1`, the results for the IC50 (with Aorta [1]; with Ileum [3]; in [8]) were 5.16 µM, 2.06 µM and 22.2 µM, respectively. Further, the “inhibition (INH)” value with Aorta [2] came out at 83%; in the data set with Ileum [5], 69%. The figures for the Activity in data set [4] and in [6] were 96% and 7%, respectively. In addition, in [7], the EC50 is 0.45 µM.

Regarding `CCO[C@@]1(c2ccc(Br)cc2)SC=C(C)n2c1noc2=O`, the “inhibition (INH)” value came to 11% with Aorta [2] and 3% with Ileum [10]. Further, the Activity in data set [9] is 16%. The concentration giving a half-maximal response (EC50) in [7] came out at 0.07 µM.

For `O=S(=O)(c1ccc(Cl)cc1)N1CCC[C@@H]1c1cccs1`, the “inhibition (INH)” value in the data set on Aorta [2] came to 24%; in the data set on Ileum [5], 94%. Besides, the IC50 in the data set with Ileum [3] stood at 1.07 µM; in data set [8], 27.1 µM. For the same compound, the Activity in data set [11] is listed as 98%; in data set [6] it was 10%. Further, the concentration for a half-maximal effect (EC50) in [7] was 0.23 µM.

On to `C=CCN(c1ccccc1)S(=O)(=O)c1ccc(Cl)cc1`, for which the results for the IC50 in the data set on Aorta [1] and in the data set on Ileum [3] were 17.7 µM and 4.32 µM, respectively. For the same compound, the “inhibition (INH)” value in the data set on Aorta [2] is 54%; in data set [14], “Dose-dependent effect”; in the data set on Ileum [10], 83%. Besides, in [9], the Activity is 5%. Also, in data set [12], the “Ratio EC50” value is reported as 2.5. In addition, the “Ratio IC50” value in the data set on Aorta [13] is reported as 6.8.

Take `CSC1=NCCCN1S(=O)(=O)c1ccc(Cl)cc1`: the “inhibition (INH)” value is reported as 57% in the data set on Aorta [2] and 83% in the data set on Ileum [10]. Besides, the Activity in [9] is 5%. For the same compound, the IC50 in the data set on Ileum [3] stood at 14.8 µM. Further, the “Ratio IC50” value with Aorta [13] was 9.7.

`O=S(=O)(c1ccc(Cl)cc1)N1CCCC1c1cccs1` (racemic): the “inhibition (INH)” value is reported as 74% with Aorta [2], 90% in the data set on Ileum [5], 90% in the data set with Ileum [10] and “Dose-dependent effect” in data set [8] (rat). The Activity in [9] and in data set [6] was 4% each time. Also, in data set [12], the “Ratio EC50” value was 2.5. Further, the IC50 in the data set with Ileum [3] came to 1.18 µM; in data set [8] it was 23.5 µM. Further, the “Ratio IC50” value in the data set with Aorta [13] is recorded as 2.2.

`COc1ccc([C@@H]2Sc3ccccc3N(CCN(C)C)C(=O)[C@@H]2OC(C)=O)cc1` [DILTIAZEM]: the IC50 in the data set with Aorta [1] is 2.6 µM. Moreover, the “inhibition (INH)” value in the data set on Aorta [2] is on record as 88%; in the data set on Ileum [10], 98%. Moreover, the EC50 in [7] came to 0.79 µM.

Broadly, the IC50 is the point on the concentration scale where inhibition reaches its midpoint. As a reminder, the EC50 is the concentration at which the effect is half-maximal.
